Data from PubChem BioAssay AID720543 (The Scripps Research Institute Molecular Screening Center, 2013).
Out of some 370,000 compounds screened, about 2,000 (0.54%) were called active. For the sample, actives were picked, then their nearest neighbours and some compounds at random. Unmarked numbers belong to inactive results.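 Rule for the calls: active = inhibition exceeding the mean over every tested compound plus 3 SD (cut at about 30% in these data); inactive = the rest.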

These compounds were tested against (Lyso)-N-acylphosphatidylethanolamine lipase (Mus musculus) (UniProt Q8VD66) (assay: mouse ABHD4 hydrolase activity blockers – biochemical, fluorescence polarization, primary screen (AID 720543;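 note: 0% = plate median of compound wells and 100% = S159A mutant with DMSO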)). Conditions: purified mABHD4, FP-Rh probe fluorescence polarization; at 8.92 µM; stronger effect = higher value.
(Lyso)-N-acylphosphatidylethanolamine lipase (Mus musculus), sequence (Q8VD66 whole entry, looked up): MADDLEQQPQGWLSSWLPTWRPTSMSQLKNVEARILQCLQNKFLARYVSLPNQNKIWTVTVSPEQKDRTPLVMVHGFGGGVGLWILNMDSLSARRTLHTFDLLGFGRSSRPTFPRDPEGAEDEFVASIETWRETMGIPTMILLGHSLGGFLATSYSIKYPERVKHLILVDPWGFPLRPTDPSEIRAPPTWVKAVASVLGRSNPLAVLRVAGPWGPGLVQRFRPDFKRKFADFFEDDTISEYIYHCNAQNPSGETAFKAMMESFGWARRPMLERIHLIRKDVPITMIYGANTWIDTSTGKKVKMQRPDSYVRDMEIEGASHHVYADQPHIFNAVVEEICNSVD
Summary of the method: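 system = mouse ABHD4 enzyme, wild type | medium = HEPES pH 7.0, NaCl, Pluronic buffer | also added = FP-Rh probe | incubation = Enzyme–compound pre-incubation 45 min, then probe 60 min, both 25 °C | technique = fluorescence polarization, excitation 525 nm, emission 598 nm, BODIPY TMR filters | controls = S159A mutant high control, sample median low control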
`Cc1cc(NS(=O)(=O)c2ccc(NC(=O)CSc3nnc(-c4ccc(C(C)(C)C)cc4)n3Cc3ccco3)cc2)nc(C)n1` gave an inhibition of -7.09%. With `Cn1c(SCC(=O)N/N=C/c2ccc(O)c(O)c2)nc2ccccc21` the inhibition was 30.7% (active). `COC(=O)[C@]12C[C@H](CC(=O)NCc3ccccc3)C(=O)N(Cc3ccccc3)C1=C[C@H](COCc1ccccc1)O[C@@H]2C` gave an inhibition of -5.73%. `CNc1[nH]ncc1[N+](=O)[O-]` gave an inhibition of 7.62%. Work on `C[C@@H]1CN([C@@H](C)CO)C(=O)c2cccc(NC(=O)Nc3cccc4ccccc34)c2O[C@H]1CN(C)S(=O)(=O)c1ccccc1F` yielded an inhibition of -0.79%. `O=c1c2ccccc2ccc2ccc(P(=O)(O)O)cc12` was tested, and the inhibition was 12%. For `Cc1ccccc1NC(=O)CSc1ccc2nnc(-c3ccccn3)n2n1`, the inhibition was 5.22%. With `COc1ccc2c(C(C)c3ccc(N)cc3)cn(C)c2c1` (stereo unspecified) the inhibition was -3.15%. With `O=[N+]([O-])c1cc(Cl)cc(/C=N/NC(=S)Nc2cc(S(=O)(=O)N3CCOCC3)ccc2Cl)c1O` the inhibition was 32.2% (active). Compound `Cc1ccc(S(=O)(=O)N(C)C)cc1NC(=O)COC(=O)C1COc2ccccc2O1` (stereo unspecified) has an inhibition of -2.17%. In the case of `COC(=O)[C@H](C(C)C)N1CCc2nnn(Cc3ccc(C)cc3)c2-c2ccccc2S1(=O)=O`, the inhibition is reported as 8.58%. Work on `Nc1[nH]c(C(=O)c2ccccc2)c(-c2ccc(Br)cc2)c1C(=O)NC1CC1` yielded an inhibition of 1.95%. `CN(C1CCS(=O)(=O)C1)S(=O)(=O)c1ccc2ccccc2c1` (stereo unspecified) was tested, and the inhibition was 3.99%. For `Cc1ccc(S(=O)(=O)N2CCOCC2)cc1NC(=O)c1ccncc1`, the inhibition was -3.76%. With `CCOc1ccc2nc(Nc3nc4ccc(NC(C)=O)cc4s3)sc2c1` the inhibition was 35.1% (active). `CCCCCCCCNS(=O)(=O)/C=C/c1cc(C)ccc1CNC(=O)OC(C)(C)C` gave an inhibition of -4.09%. For `C#CCCN([C@H](C(=O)OC)C(C)C)S(=O)(=O)c1ccc(F)cc1Br`, the inhibition was -7.15%. Work on `COc1ccccc1Cc1c(-c2ccc(Cl)cc2)nc2ccc(Cl)cn12` yielded an inhibition of -4.24%. `CC1CCCCN1C(=O)Cn1c(=O)oc2cc(S(=O)(=O)N3CCCCC3)ccc21` (stereo unspecified) gave an inhibition of 8.03%. For `O=S1(=O)c2ccc(Br)cc2-n2nncc2CN1Cc1cccc(Cl)c1`, the inhibition was -5.52%. With `O=c1[nH]n(-c2ccc([N+](=O)[O-])cc2)c(=O)c2ccccc12` the inhibition was 59.3% (active). `COc1ccc(OC)c(NC(=O)c2ccc3c(c2)C(=O)N(c2ccc(OC(C)=O)cc2)C3=O)c1` gave an inhibition of 3.91%. Compound `Cc1ccc(CN2CCCCC(NC(=O)C3CCCCC3)C2=O)cc1` (stereo unspecified) has an inhibition of -4.62%. In the case of `Cc1ccccc1CS(=O)(=O)Cc1ccc(C(=O)Nc2ccc(Cl)cc2)o1`, the inhibition is reported as 1.54%. Work on `CCCCN1C(=O)/C(=C2/C=CC=CN2C)SC1=S` yielded an inhibition of 4.21%. `O=C(O)c1ccc(N/N=C/c2cn(-c3ccccc3)nc2-c2cccs2)cc1` was tested, and the inhibition was 34.6% (active). `Clc1ccccc1CSc1nnc(-c2ccco2)c(-c2ccco2)n1` was tested, and the inhibition was 38.9% (active). For `CC(C)C(C#CC1CC1)N(Cc1ccc2c(c1)OCO2)C(N)=NC(=O)/C=C/c1cccc(C(F)(F)F)c1` (stereo unspecified), the inhibition was 4.25%. In the case of `COc1cccc2c1C(=O)c1c(O)c3c(c(O)c1C2=O)CC(O)(C(C)=NNC(=O)c1ccc(Cl)c(Cl)c1)CC3OC1CC(N)C(O)C(C)O1` (stereo unspecified), the inhibition is reported as 67.4% (active). For `O=C(CSc1nc2ccccc2s1)NN=Cc1ccc(O)cc1O`, the inhibition was 0.63%. `COC(=O)c1cccc(Cn2ccc3ccc(-c4ccc5ccn(C(=O)c6ccccc6C)c5c4)cc32)c1` was tested, and the inhibition was 1.96%. `Cc1cc(C)c(S(=O)(=O)NN=C2c3ccccc3[C@H]3Cc4csc[n+]4[C@@H]23)c(C)c1` was tested, and the inhibition was 33.3% (active). In the case of `COC(=O)C[C@@H]1CC[C@@H]2[C@@H](COc3ccc(NC(=O)Nc4ccc(F)c(F)c4)cc3C(=O)N2C)O1`, the inhibition is reported as 4.06%. With `Cc1ccccc1N1CCN(Cc2nc(Cc3ccccc3F)no2)CC1` the inhibition was -7.9%. For `Cc1cc(Cl)c(S(=O)(=O)Nc2ccc3c(c2)OCCO3)cc1OCC(N)=O`, the inhibition was -2.74%. Compound `c1ccc(CNCc2ccc(CNCc3ccccc3)cc2)cc1` has an inhibition of 5.37%. In the case of `COc1ccc(S(=O)(=O)NC(C)c2ccccc2)cc1C(=O)N1CCCCC1` (stereo unspecified), the inhibition is reported as 3.07%. With `O=C1c2ccccc2C(=O)C1C(=O)C1CC1` the inhibition was 10.5%. Work on `Cc1cc(C)c2nc3nc(C)cc(C)c3c(N)c2c1` yielded an inhibition of -1.05%. For `Cc1cc2nc3c(=O)n(Cc4ccccc4)c(=O)[nH]c3nc2cc1N`, the inhibition was 56.4% (active). `COc1ccc(C(=O)CSc2nnc(-c3cnccn3)n2-c2ccc(C)cc2)cc1` gave an inhibition of -7.18%. With `Cc1cc(=O)n2[nH]c(-c3sccc3-n3c(C)ccc3C)cc2n1` the inhibition was 16.4%. Work on `CC1(C)OC(=O)C2=C(C[C@@H](C3CC3)O[C@H]2CCc2cccc(Cl)c2)O1` yielded an inhibition of -7.3%. `COc1ccc(/C=C/c2nnc(NC(=O)C(C)C)s2)cc1` gave an inhibition of -1.43%. Compound `O=C(Nc1cc(F)cc(F)c1)OC1CCC12CCC(c1ccccc1)CC2` (stereo unspecified) has an inhibition of -31.2%. With `O=C(Nc1ccccc1[N+](=O)[O-])C1C(c2ccccc2)=C1c1ccccc1` the inhibition was -0.35%. Compound `O=C(CN(Cc1ccc(Br)cc1)S(=O)(=O)c1ccccc1)NCc1ccncc1` has an inhibition of -0.4%. Compound `Cc1nnsc1C(=O)N/N=C/c1cccc(C(F)(F)F)c1` has an inhibition of 3.14%. For `COc1ccc(-n2c(SCC(=O)NC3CCCC3)nnc2-c2ccncc2)cc1`, the inhibition was 3.8%. In the case of `Oc1ccc2ccccc2c1N=Nc1nccs1`, the inhibition is reported as 61.8% (active). `Clc1ccc2nc(CSc3ccccc3)cn2c1` showed an inhibition of 0.19%. For `COc1ccc(Br)cc1/C=N/Nc1ccc(Cl)c(C(=O)O)c1`, the inhibition was 40.3% (active). In the case of `Cc1cc2nc3c(=O)[nH]c(=O)nc-3n(C[C@H](O)[C@H](O)[C@H](O)CO)c2cc1C`, the inhibition is reported as 15.4%. For `CN(C)[C@@H]1C(=O)C(C(N)=O)=C(O)[C@@]2(O)C(=O)C3=C(O)c4c(O)ccc(Cl)c4[C@@H](O)[C@H]3C[C@@H]12`, the inhibition was 55.1% (active). `CCOC(=O)C[C@H]1c2ccc(C(F)(F)F)cc2S(=O)(=O)N1c1ccccc1` was tested, and the inhibition was -6.24%. Compound `O=C1CCN(C(=O)Nc2ccccc2)N1` has an inhibition of 6.15%. `COc1ccc(Cc2nc3ccc(C(=O)N4CCC(N(C)C)C4)cc3o2)cc1` (stereo unspecified) gave an inhibition of -2.59%. With `Oc1ccc(N=Cc2sc3ccccc3c2Cl)cc1` the inhibition was 88.4% (active). With `O=C(CSc1nc2ccccc2n1Cc1ccccc1Cl)N/N=C\c1c[nH]c2ccccc12` the inhibition was -14.1%. With `CCOC(=O)C1=C(C)N=C2c3ccccc3C(=O)C2C1c1ccc(Br)cc1` (stereo unspecified) the inhibition was 46.9% (active). `CCCc1ccc(C(O)c2ncc(-c3cccc(OC)c3)[nH]2)cc1` (stereo unspecified) showed an inhibition of -9.64%. `CC(=O)Nc1nc2ncccn2c1-c1ccc(C(F)(F)F)cc1` was tested, and the inhibition was 5.78%. In the case of `C=C1c2c(Cl)ccc(O)c2C(O)=C2C(=O)[C@]3(O)C(O)=C(C(N)=O)C(=O)[C@@H](N(C)C)[C@@H]3[C@@H](O)C12` (stereo partly specified), the inhibition is reported as 69.7% (active). With `C[C@@H](NC(=O)c1ccccc1OCC(=O)Nc1ccc(I)cc1)C(=O)N(C)Cc1ccccc1` the inhibition was -28.4%. `CCCCc1c(-c2ccc(Br)cc2)ncn1CCc1ccccc1OC` was tested, and the inhibition was -0.8%. For `O=C(CN1CCCCCC1)N1c2ccccc2Sc2ccc(C(F)(F)F)cc21`, the inhibition was -5.91%. Work on `CCOC(=O)c1cc(-c2sc(NC(=O)c3ccccc3)nc2C)n(-c2ccc(Br)cc2)n1` yielded an inhibition of 1.18%. For `CN1C(=O)C2CC(O)C(SC3CC4C(=O)N(C)C(=O)C4CC3O)CC2C1=O` (stereo unspecified), the inhibition was 4.09%. `CC(C)(C)NC(=O)NC(=O)COC(=O)Cn1c(C(F)(F)F)nc2ccccc21` showed an inhibition of 1.11%. With `COC(=O)c1cc2c(c3c4cc(F)ccc4n(S(=O)(=O)c4ccccc4)c13)C(=O)N(Cc1ccccc1OC)C2` the inhibition was -11.3%. With `COc1ccc(C(=O)NC(=S)N2CCCCC2c2cccnc2)cc1OC` (stereo unspecified) the inhibition was -3.67%. With `COCc1cc(N2CCN(C(=O)OC(C)(C)C)C[C@@H]2C)ccc1N1CCN(Cc2ccccc2)[C@H](C)C1` the inhibition was -12.1%. For `Cc1ccc(NS(=O)(=O)c2ccc(N/N=C/c3ccccc3OCC(=O)O)c([N+](=O)[O-])c2)c(C)c1`, the inhibition was 52.1% (active). Compound `O=C(NCC1COc2ccccc2O1)c1ccc(NC(=O)c2cc(F)ccc2F)cc1` (stereo unspecified) has an inhibition of 5.07%. With `CCN1CCN(C(=O)CN(C)S(=O)(=O)c2ccc3ccccc3c2)CC1` the inhibition was 4.18%. `O=C(CCCc1ccccc1)NCc1ccccc1` showed an inhibition of -1.11%. For `O=C1CC(c2ccc3c(c2)OCO3)N=C2N(CC3CC3)C/C(=C/c3ccccc3)N12` (stereo unspecified), the inhibition was 5.86%. `COC(=O)c1ccc(COc2cc([N+](=O)[O-])cc3cccnc23)cc1` gave an inhibition of 6.05%. In the case of `CCOc1ccc(/C(O)=C2\C(=O)C(=O)N(c3ccc(OC)cc3)C2c2ccccc2[N+](=O)[O-])cc1` (stereo unspecified), the inhibition is reported as 5.37%. `Cc1ccc(S(=O)(=O)N2CCCC2C(=O)NCc2ccco2)cc1` (stereo unspecified) was tested, and the inhibition was 5.4%. `O=C1COc2ccc(C(=O)COC(=O)c3ccccc3Cl)cc2N1` was tested, and the inhibition was -1.93%. `COCCNC(=S)c1ccc(OC)cc1` was tested, and the inhibition was 4.41%. In the case of `COc1ccc(C#CCNCc2ccc(OC)cc2OC)cc1`, the inhibition is reported as -4.3%. `CC(=O)O[C@@]1(C(C)=O)CCC2[C@H]3C=C(C)C4=CC(=O)CC[C@@]4(C)C3CC[C@]21C` (stereo partly specified) showed an inhibition of 5.34%. Compound `COc1cc(NC(=S)NNC(=O)CC(C)C)c(OC)cc1Cl` has an inhibition of 1.23%. `COC(=O)C[C@@H]1CC[C@@H]2[C@H](COc3ccc(NC(=O)c4cccc(F)c4)cc3C(=O)N2C)O1` was tested, and the inhibition was -0.54%.
